Laboratory results published in ChEMBL document CHEMBL4732138, “Evaluation of the Structure-Activity Relationship of Microtubule-Targeting 1,2,4-Triazolo[1,5-a]pyrimidines Identifies New Candidates for Neurodegenerative Tauopathies” (J Med Chem, 2021).

Tests used:
Tubulin (Homo sapiens) [1] = target: T1, Tubulin (Homo sapiens) (UniProt P68371+Q9H4B7+P0DPH7+P68366+Q13509+Q71U36+P04350+Q3ZCM7+P07437+P68363+Q9BQE3+Q6PEY2+Q13885+Q9BVA1+Q9BUF5); assay: Stabilization of microtubules in human QBI293 cells assessed as fold change in alpha tubulin levels at 1 uM after 4 hrs by ELISA relative to DMSO; assay type: cell-based
Method in brief: (§1)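 QBI293 cells were grown in DMEM with 10% FBS, 2 mM L-glutamine and penicillin/streptomycin, then plated at 6 × 10^5 cells/well and left overnight. Medium was replaced with fresh medium holding vehicle (DMSO) or compound, and cells were incubated 4 h. Whole-cell extract supernatants were protein-normalized by BCA assay. AcTub and α-tubulin were quantified by ELISA against standard curves. Values are fold-change over DMSO, analysed by one-way ANOVA.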

Tubulin (Homo sapiens) [2] = target: T1, Tubulin (Homo sapiens); assay: Stabilization of microtubules in human QBI293 cells assessed as fold change in alpha tubulin levels at 10 uM after 4 hrs by ELISA relative to DMSO; assay type: cell-based; method in brief: as §1
Tubulin (Homo sapiens) [3] = target: T1, Tubulin (Homo sapiens); assay: Stabilization of microtubules in human QBI293 cells assessed as fold change in acetylated tubulin levels at 1 uM after 4 hrs by ELISA relative to DMSO; assay type: cell-based; method in brief: as §1
Tubulin (Homo sapiens) [4] = target: T1, Tubulin (Homo sapiens); assay: Stabilization of microtubules in human QBI293 cells assessed as fold change in acetylated tubulin levels at 1 uM after 4 hrs by ELISA relative to cevipabulin; assay type: cell-based
Tubulin (Homo sapiens) [5] = target: T1, Tubulin (Homo sapiens); assay: Stabilization of microtubules in human QBI293 cells assessed as fold change in acetylated tubulin levels at 10 uM after 4 hrs by ELISA relative to DMSO; assay type: cell-based; method in brief: as §1
Tubulin (Homo sapiens) [6] = target: T1, Tubulin (Homo sapiens); assay: Stabilization of microtubules in human QBI293 cells assessed as fold change in acetylated tubulin levels at 10 uM after 4 hrs by ELISA relative to cevipabulin; assay type: cell-based
[7] = n-octanol-water distribution coefficient, log D of the compound at pH 7.4 by shake flask method; assay type: physicochemical
Method in brief: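 Distribution coefficient between n-octanol and water at pH 7.4, measured by shake-flask method.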

Tubulin (Homo sapiens) [8] = target: T1, Tubulin (Homo sapiens); assay: Stabilization of microtubules in human QBI293 cells assessed as decrease in alpha-tubulin levels at 1 to 10 uM after 4 hrs by ELISA relative to control; assay type: cell-based; design: scale not given: the % may be the effect or the level left; details: dose 1-10 µM
Method in brief: (§2)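 QBI293 cells are grown in DMEM with 10% FBS, 2 mM L-glutamine and penicillin/streptomycin, plated at 6 × 10^5 cells/well and incubated overnight. […] Acetyl- and total α-tubulin in whole-cell extract supernatants are measured by ELISA against standard curves, with protein by BCA. Values are fold-change over DMSO; AcTub is also given relative to 100 nM cevipabulin positive control. Significance is by one-way ANOVA.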

Tubulin (Homo sapiens) [9] = target: T1, Tubulin (Homo sapiens); assay: Stabilization of microtubules in human QBI293 cells assessed as increase in acetylated tubulin levels after 4 hrs by ELISA; assay type: cell-based; method in brief: as §2
Tubulin (Homo sapiens) [10] = target: T1, Tubulin (Homo sapiens); assay: Stabilization of microtubules in human QBI293 cells assessed as decrease in alpha-tubulin levels at 10 uM after 4 hrs by ELISA relative to control; assay type: cell-based; design: scale not given: the % may be the effect or the level left
Method in brief: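 QBI293 cells grown in DMEM with 10% FBS, 2 mM L-glutamine and penicillin/streptomycin, plated at 6 × 10^5 cells/well and left overnight. […] Whole-cell extract supernatants protein-normalised by BCA. Total α-tubulin measured by ELISA against standard curves, reported as fold-change over DMSO-treated cells; one-way ANOVA.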

[11] = Ratio of drug concentration in brain to plasma in CD-1 mouse at 2.5 mg/kg, ip administered as single cassette dosing and measured after 1 hr; assay type: ADME, organism-based; details: read-out: BPR
Method in brief: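 Groups of three female CD-1 mice, 2–3 months old, cassette-dosed i.p. with 2–3 compounds at the same time, each at 2.5 mg/kg in DMSO. Euthanised 1 h after dosing. Brain hemispheres homogenised in 10 mM ammonium acetate pH 5.7 (50% w/v). Plasma from blood collected in EDTA and centrifuged 4,500 × g, 10 min, 4 °C. Compound levels measured in both; brain/plasma ratio reported.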

[12] = n-octanol/water, read-out: logD

Structure (SMILES) | fold change (FC) (Tubulin (Homo sapiens) [1]) | fold change (FC) (Tubulin (Homo sapiens) [2]) | fold change (FC) (Tubulin (Homo sapiens) [3]) | fold change (FC) (Tubulin (Homo sapiens) [4]) | fold change (FC) (Tubulin (Homo sapiens) [5]) | fold change (FC) (Tubulin (Homo sapiens) [6]) | logD [7, 12] | Activity (Tubulin (Homo sapiens) [8]) [%] | Activity (Tubulin (Homo sapiens) [9]) | Activity (Tubulin (Homo sapiens) [10]) [%] | Kp at 1 h [11] | logD ([7]; octanol/water)
C[C@@H](Nc1c(-c2ccc(C#N)cc2F)c(Cl)nc2ncnn12)C(C)(C)C | 0.86 | 0.93 | 4.41 | 0.71 | 7.67 | 1.24 | 2.86 |  |  |  |  | 
C[C@H](Nc1c(-c2c(F)cc(O)cc2F)c(Cl)nc2ncnn12)C(F)(F)F | 0.84 | 0.57 | 1.22 | 0.23 | 4.11 | 0.77 |  | > 15 |  |  |  | 
CC(C)[C@@H](C)Nc1c(-c2c(F)cccc2F)c(Cl)nc2ncnn12 | 1 | 0.96 | 4.36 | 0.96 | 4.88 | 1.07 | 3.16 |  |  |  |  | 
Cc1cc(F)c(-c2c(Cl)nc3ncnn3c2N[C@@H](C)C(F)(F)F)c(F)c1 | 0.99 | 0.78 | 1.62 | 0.28 | 2.73 | 0.48 |  | > 15 |  |  |  | 
C[C@H](Nc1c(-c2c(F)cc(C#N)cc2F)c(Cl)nc2ncnn12)C(F)(F)F | 0.94 | 0.95 | 1.9 | 0.27 | 3.56 | 0.51 |  |  | Dose-dependent effect |  |  | 
C[C@H](Nc1c(-c2c(F)cc(Cl)cc2F)c(Cl)nc2ncnn12)C(F)(F)F | 0.93 | 0.81 | 1.88 | 0.31 | 4.28 | 0.7 |  | > 15 |  |  |  | 
Fc1cc(F)c(-c2c(Cl)nc3ncnn3c2N2CCCCC2)c(F)c1 | 1.23 | 1.2 | 2.21 | 0.13 | 5.84 | 0.33 |  |  | Dose-dependent effect |  |  | 
CC(Cc1c(-c2c(F)cc(F)cc2F)c(Cl)nc2ncnn12)C(F)(F)F (configuration not stated) | 1.03 | 0.78 | 2.3 | 0.53 | 2.29 | 0.53 |  |  |  | 22 |  | 
C[C@H](Nc1c(-c2cc(F)ccc2F)c(Cl)nc2ncnn12)C(F)(F)F | 1.05 | 0.9 | 1.4 | 0.07 | 4.1 | 0.22 |  |  | Dose-dependent effect |  |  | 
CC(C)CNc1c(-c2c(F)cc(F)cc2F)c(Cl)nc2ncnn12 | 1.3 | 0.99 | 1.63 | 0.38 | 2.28 | 0.53 |  |  | Dose-dependent effect |  |  | 
C[C@H](Nc1c(-c2c(F)cc([N+](=O)[O-])cc2F)c(Cl)nc2ncnn12)C(F)(F)F | 0.96 | 0.94 | 3.24 | 0.6 | 6.65 | 1.23 |  |  | Dose-dependent effect |  |  | 
CO[C@H]1C[C@H]2CC[C@@H](C1)N2c1c(-c2c(F)cc(C#N)cc2F)c(Cl)nc2ncnn12 | 0.99 | 1 | 2.61 | 0.64 | 4.32 | 1.06 | 2.74 |  |  |  |  | 
CC(C)[C@@H](C)Nc1c(-c2c(F)cc(C#N)cc2F)c(Cl)nc2ncnn12 | 0.93 | 0.94 | 3.8 | 0.62 | 4.28 | 0.69 | 2.47 |  |  |  | 0.7 | 
N#Cc1ccc(-c2c(Cl)nc3ncnn3c2N2CCCCCC2)c(F)c1 | 1.04 | 0.99 | 7.17 | 0.55 | 12.6 | 0.97 | 3.15 |  |  |  |  | 
Fc1cc(F)c(-c2c(Cl)nc3ncnn3c2NC2CCC2)c(F)c1 | 0.94 | 0.95 | 0.97 | 0.13 | 1.75 | 0.23 |  |  | Dose-dependent effect |  |  | 
C[C@H](Nc1c(-c2c(F)cc(OCCCO)cc2F)c(Cl)nc2ncnn12)C(F)(F)F |  |  |  |  |  |  |  | > 15 |  |  |  | 
C[C@@H](Nc1c(-c2c(F)cc(F)cc2F)c(Cl)nc2ncnn12)C(F)(F)F | 1.23 | 1.47 | 1.39 | 0.24 | 2.47 | 0.43 |  |  | Dose-dependent effect |  |  | 
CC(C)[C@H](Nc1c(-c2c(F)cc(F)cc2F)c(Cl)nc2ncnn12)C(F)(F)F |  |  |  |  |  |  |  |  |  | 39 |  | 
CSc1cc(F)c(-c2c(Cl)nc3ncnn3c2N[C@@H](C)C(F)(F)F)c(F)c1 | 0.88 | 0.56 | 1.75 | 0.27 | 2.23 | 0.35 |  | > 15 |  |  |  | 
Fc1cc(F)c(-c2c(Cl)nc3ncnn3c2N2CCCC2)c(F)c1 | 1.12 | 1.18 | 1.14 | 0.07 | 2.74 | 0.16 |  |  | Dose-dependent effect |  |  | 
C[C@H](Nc1c(-c2ccc(F)cc2F)c(Cl)nc2ncnn12)C(F)(F)F | 0.99 | 0.86 | 1.54 | 0.13 | 3.19 | 0.27 |  |  | Dose-dependent effect |  |  | 
CC(C)[C@@H](C)Nc1c(-c2ccccc2F)c(Cl)nc2ncnn12 | 1 | 1.04 | 0.95 | 0.2 | 2.1 | 0.43 | 2.95 |  |  |  |  | 
C[C@H](Nc1c(-c2cc(F)cc(F)c2)c(Cl)nc2ncnn12)C(F)(F)F | 1.12 | 1.12 | 1.52 | 0.12 | 3.97 | 0.3 |  |  | Dose-dependent effect |  |  | 
C[C@H](Nc1c(-c2c(F)cccc2F)c(Cl)nc2ncnn12)C(F)(F)F | 1.06 | 1.02 | 2.2 | 0.16 | 5.28 | 0.39 |  |  | Dose-dependent effect |  |  | 
COc1cc(F)c(-c2c(Cl)nc3ncnn3c2N[C@@H](C)C(F)(F)F)c(F)c1 | 0.72 | 0.51 | 3.16 | 0.64 | 2.07 | 0.42 |  | > 15 |  |  |  | 
CC(C)[C@@H](C)Nc1c(-c2ccc(C#N)cc2F)c(Cl)nc2ncnn12 (stereo in doubt; 67) |  |  |  |  |  |  | 2.9 |  |  |  |  | 
N#Cc1cc(F)c(-c2c(Cl)nc3ncnn3c2N2CCCCCC2)c(F)c1 | 0.98 | 0.99 | 6.4 | 1.04 | 11.2 | 1.82 | 2.12 |  |  |  | 0.7 | 
CC(C)[C@@H](C)Nc1c(-c2ccc(C#N)cc2F)c(Cl)nc2ncnn12 (stereo in doubt; 68) |  |  |  |  |  |  |  |  |  |  |  | 2.67
CO[C@H]1C[C@H]2CC[C@@H](C1)N2c1c(-c2c(F)cc(F)cc2F)c(Cl)nc2ncnn12 | 1.12 | 1.38 | 3.65 | 0.54 | 7.43 | 1.11 | 3.38 |  | Dose-dependent effect |  |  | 
